Measurements from ChEMBL document CHEMBL2434932, “Design, synthesis and biological evaluation of a novel class of potent TGR5 agonists based on a 4-phenyl pyridine scaffold” (Eur J Med Chem, 2013).
Activity calls are given as the source filed them. The rule behind the calls is not given here.

Legend:
[1] = biological target: T1, G-protein coupled bile acid receptor 1 (Mus musculus) (UniProt Q80SS6); experiment: Agonist activity at mouse TGR5 expressed in HEK293 cells assessed CRE-induced luciferase activity after 5.5 hrs by reporter gene assay relative to control; assay type: functional, cell-based; set-up: concentration or dose not given beside the values
T1 sequence (whole entry): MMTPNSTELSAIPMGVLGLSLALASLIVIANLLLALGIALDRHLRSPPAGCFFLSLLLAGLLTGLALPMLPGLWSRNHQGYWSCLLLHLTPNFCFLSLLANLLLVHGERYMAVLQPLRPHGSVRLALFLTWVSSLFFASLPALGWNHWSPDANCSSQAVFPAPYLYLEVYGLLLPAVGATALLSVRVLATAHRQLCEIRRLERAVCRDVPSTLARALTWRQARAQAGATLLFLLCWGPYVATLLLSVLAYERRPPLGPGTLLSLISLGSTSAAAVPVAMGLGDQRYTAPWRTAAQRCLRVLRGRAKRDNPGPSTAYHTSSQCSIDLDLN
Outline: (§1)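 HEK293 cells were stably transfected with a human or mouse TGR5 expression plasmid plus a CRE-driven luciferase reporter (pGL4.29). Cells were seeded and incubated overnight in DMEM with 10% FBS at 37 °C in 5% CO2, then exposed in fresh medium to a range of test concentrations. Luciferase read-out. Max effect % was scaled from DMSO vehicle (0%) to the INT-777 reference (100%). EC50 was taken from at least two independent experiments at eight concentrations each, mean ± SD.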

[2] = biological target: T2, G-protein coupled bile acid receptor 1 (Homo sapiens, UniProt Q8TDU6); experiment: Agonist activity at human TGR5 expressed in HEK293 cells assessed CRE-induced luciferase activity after 5.5 hrs by reporter gene assay; assay type: functional, cell-based
T2 sequence (Q8TDU6 whole entry): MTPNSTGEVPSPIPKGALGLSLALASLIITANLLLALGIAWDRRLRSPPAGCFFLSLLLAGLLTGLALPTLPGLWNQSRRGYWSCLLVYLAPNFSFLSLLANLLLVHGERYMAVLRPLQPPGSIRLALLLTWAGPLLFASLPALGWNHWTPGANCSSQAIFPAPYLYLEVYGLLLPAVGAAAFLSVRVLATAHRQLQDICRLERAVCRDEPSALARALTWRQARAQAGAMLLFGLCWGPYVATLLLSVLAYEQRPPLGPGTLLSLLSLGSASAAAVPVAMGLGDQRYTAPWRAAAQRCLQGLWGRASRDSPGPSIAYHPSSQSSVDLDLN

[3] = biological target: T3, G-protein coupled bile acid receptor 1 (Mus musculus, UniProt Q80SS6); experiment: Agonist activity at mouse TGR5 expressed in HEK293 cells assessed CRE-induced luciferase activity after 5.5 hrs by reporter gene assay; assay type: functional, cell-based
T3 sequence (Q80SS6 whole entry): T1 sequence (whole entry)
Outline: as §1, with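 “read-out.” for “read-out. Max effect % was scaled from DMSO vehicle (0%) to the INT-777 reference (100%).”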

[4] = biological target: T4, G-protein coupled bile acid receptor 1 (Homo sapiens) (UniProt Q8TDU6); experiment: Agonist activity at human TGR5 expressed in HEK293 cells assessed CRE-induced luciferase activity at 10 uM after 5.5 hrs by reporter gene assay; assay type: functional, cell-based
T4 sequence (whole entry): T2 sequence (Q8TDU6 whole entry)

[5] = test system: Mus musculus; experiment: Toxicity in oral glucose loaded ICR mouse assessed as effect on size of the gallbladder at 50 mg/kg, po; assay type: organism-based; set-up: dose 50 mg/kg, route oral; details: in vivo
Outline: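 Male ICR mice from the OGTT (oral dose 50 mg/kg in 0.25% CMC, n = 7–8 per group) were re-fed for 2 h after the test. The gallbladders were then ligated and removed. Gallbladder size was measured by vernier caliper. Bile weight was taken as the gross weight of gallbladder with bile minus the net gallbladder weight.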

[6] = MRT (0 to t) in Sprague-Dawley rat at 5 mg/kg, po; assay type: ADME, organism-based; set-up: dose 5 mg/kg, route oral; details: in vivo
Outline: (§2)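 Male SD rats, n = 6 per group, dosed orally at 5 mg/kg as a 0.25% CMC-Na formulation. PK parameters were derived by non-compartmental analysis and are reported as mean ± SD.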

[7] = Half life in Sprague-Dawley rat at 5 mg/kg, po; assay type: ADME, organism-based; set-up: dose 5 mg/kg, route oral; details: in vivo; outline: as §2
[8] = AUC (0 to infinity) in Sprague-Dawley rat at 5 mg/kg, po; assay type: ADME, organism-based; set-up: dose 5 mg/kg, route oral, time infinity; details: plasma; outline: as §2
[9] = test system: Mus musculus; experiment: Antidiabetic activity in oral glucose loaded ICR mouse assessed as reduction of blood glucose AUC (0 to 120 mins) at 50 mg/kg, po; assay type: functional, organism-based; set-up: dose 50 mg/kg
Outline: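 Male ICR mice were fasted overnight and dosed orally at 50 mg/kg in 0.25% CMC vehicle (n = 7–8 per group), 30 min before an oral glucose load of 4 g/kg. Tail-clip blood glucose was measured before dosing and at 0, 15, 30, 60 and 120 min after the load. AUC0–120 min was calculated by the trapezoidal rule using each animal's 0-min glucose as its baseline.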

[10] = AUC (0 to t) in Sprague-Dawley rat at 5 mg/kg, po; assay type: ADME, organism-based; set-up: dose 5 mg/kg, route oral; details: plasma; outline: as §2
[11] = Tmax in Sprague-Dawley rat at 5 mg/kg, po; assay type: ADME, organism-based; set-up: dose 5 mg/kg, route oral; details: in vivo; outline: as §2
[12] = Clearance in Sprague-Dawley rat at 5 mg/kg, po; assay type: ADME, organism-based; set-up: dose 5 mg/kg, route oral; details: in vivo; outline: as §2
[13] = MRT (0 to infinity) in Sprague-Dawley rat at 5 mg/kg, po; assay type: ADME, organism-based; set-up: dose 5 mg/kg, route oral; details: in vivo; outline: as §2
[14] = Cmax in Sprague-Dawley rat at 5 mg/kg, po; assay type: ADME, organism-based; set-up: dose 5 mg/kg, route oral; details: in vivo; outline: as §2

Compound	Activity [1]	EC50 [2]	EC50 [3]	also measured
Fc1ccccc1-c1ccncc1CNCc1cc(C(F)(F)F)cc(C(F)(F)F)c1		458 nM		
CCOc1nccc(-c2ccccc2F)c1CNS(=O)(=O)c1cc(C(F)(F)F)cc(C(F)(F)F)c1				Activity [4]: 18%
CCC(=O)N(Cc1cc(C(F)(F)F)cc(C(F)(F)F)c1)Cc1cnccc1-c1ccccc1		1270 nM		
O=C(O)C(NCc1cnccc1-c1ccccc1F)c1cc(C(F)(F)F)cc(C(F)(F)F)c1 (stereo unspecified)				Activity [4]: 16%
O=C(NCc1cnccc1-c1ccccc1F)c1cc(C(F)(F)F)cc(C(F)(F)F)c1				Activity [4]: 46%
CC(=O)N(Cc1cc(C(F)(F)F)cc(C(F)(F)F)c1)Cc1cnccc1-c1ccccc1		910 nM		
N#CC(c1cc(C(F)(F)F)cc(C(F)(F)F)c1)N(Cc1ccco1)Cc1cnccc1-c1ccccc1F (racemic)		892 nM		
O=C(C1CCCCC1)N(Cc1cc(C(F)(F)F)cc(C(F)(F)F)c1)Cc1cnccc1-c1ccccc1				Activity [4]: 19%
O=S(=O)(c1cc(C(F)(F)F)cc(C(F)(F)F)c1)N(Cc1ccccc1)Cc1cnccc1-c1ccccc1F		2100 nM		
FC(F)(F)c1cc(CNCc2cnccc2-c2ccccc2)cc(C(F)(F)F)c1		580 nM		
O=S(=O)(NCc1c(-c2ccccc2F)ccnc1-c1ccccc1)c1cc(C(F)(F)F)cc(C(F)(F)F)c1				Activity [4]: 18%
O=C1COc2nccc(-c3ccccc3F)c2CN1Cc1cc(C(F)(F)F)cc(C(F)(F)F)c1	130%			
O=C(c1ccco1)N(Cc1cc(C(F)(F)F)cc(C(F)(F)F)c1)Cc1cnccc1-c1ccccc1		470 nM		
CCCN(Cc1cnccc1-c1ccccc1F)C(C#N)c1cc(C(F)(F)F)cc(C(F)(F)F)c1 (racemic)		466 nM		
NCc1cnccc1-c1ccccc1F				Activity [4]: 1%
CC[C@H]1[C@@H](O)[C@@H]2[C@H](C[C@H](O)[C@]3(C)[C@@H]([C@H](C)C[C@H](C)C(=O)O)CC[C@@H]23)[C@@]2(C)CC[C@@H](O)C[C@@H]12	100%			
O=C(c1ccco1)N(Cc1cc(C(F)(F)F)cc(C(F)(F)F)c1)Cc1cnccc1-c1ccccc1F		500 nM		
CCC(c1cc(C(F)(F)F)cc(C(F)(F)F)c1)N(Cc1cnccc1-c1ccccc1)C(=O)c1ccco1 (racemic)		1230 nM		
O=C(c1ccc(Cl)cc1)N(Cc1cc(C(F)(F)F)cc(C(F)(F)F)c1)Cc1cnccc1-c1ccccc1		7430 nM		
O=C(c1ccncc1)N(Cc1cc(C(F)(F)F)cc(C(F)(F)F)c1)Cc1cnccc1-c1ccccc1		4080 nM		

The remaining molecules from weak to strong by EC50 [2], led by results:

Activity [1]	EC50 [2]	EC50 [3]	Compound	also measured
	440 nM		COC(=O)C(NCc1cnccc1-c1ccccc1F)c1cc(C(F)(F)F)cc(C(F)(F)F)c1 (stereo unspecified)	
	406 nM		O=S(=O)(NCc1c(-c2ccccc2F)ccnc1Cl)c1cc(C(F)(F)F)cc(C(F)(F)F)c1	
	384 nM		CCC(NCc1cnccc1-c1ccccc1F)c1cc(C(F)(F)F)cc(C(F)(F)F)c1 (racemic)	
	350 nM		O=C(c1ccccc1)N(Cc1cc(C(F)(F)F)cc(C(F)(F)F)c1)Cc1cnccc1-c1ccccc1	
	320 nM		O=C(c1ccoc1)N(Cc1cc(C(F)(F)F)cc(C(F)(F)F)c1)Cc1cnccc1-c1ccccc1	
119%	310 nM	1180 nM	CC(c1cc(C(F)(F)F)cc(C(F)(F)F)c1)N(Cc1cnccc1-c1ccccc1)C(=O)c1ccco1 (racemic)	
127%	260 nM	300 nM	O=C(c1cccs1)N(Cc1cc(C(F)(F)F)cc(C(F)(F)F)c1)Cc1cnccc1-c1ccccc1	
117%	204 nM	2040 nM	CC(NCc1cnccc1-c1ccccc1F)c1cc(C(F)(F)F)cc(C(F)(F)F)c1 (racemic)	
111%	120 nM	230 nM	O=C(c1ccsc1)N(Cc1cc(C(F)(F)F)cc(C(F)(F)F)c1)Cc1cnccc1-c1ccccc1	
148%	63 nM	820 nM	O=S(=O)(NCc1cnccc1-c1ccccc1F)c1cc(C(F)(F)F)cc(C(F)(F)F)c1	
123%	62 nM	550 nM	O=S(=O)(NCc1cnccc1-c1c(F)cccc1F)c1cc(C(F)(F)F)cc(C(F)(F)F)c1	
120%	61 nM	370 nM	N#CC(NCc1cnccc1-c1ccccc1)c1cc(C(F)(F)F)cc(C(F)(F)F)c1 (racemic)	
146%	53 nM	1090 nM	O=C(c1ccsc1)N(Cc1cnccc1-c1ccccc1F)S(=O)(=O)c1cc(C(F)(F)F)cc(C(F)(F)F)c1	
123%	51 nM	100 nM	N#CC(NCc1cnccc1-c1c(F)cccc1F)c1cc(C(F)(F)F)cc(C(F)(F)F)c1 (racemic)	
121%	35 nM	150 nM	N#CC(NCc1cnccc1-c1ccccc1F)c1cc(C(F)(F)F)cc(C(F)(F)F)c1 (racemic)	Activity [5]: Non-toxic; MRT last [6]: 2.6 h; half-life [7]: 2.3 h; AUC(0-inf) [8]: 55 ng·h/mL; Activity [9]: inactive; AUC(0-t) [10]: 49.1 ng·h/mL; Tmax [11]: 1.9 h; CL/F [12]: 1520 mL/min/kg; MRT inf [13]: 3.6 h; Cmax [14]: 16.3 ng/mL
139%	32 nM	910 nM	O=C(c1ccco1)N(Cc1cnccc1-c1ccccc1F)S(=O)(=O)c1cc(C(F)(F)F)cc(C(F)(F)F)c1	
144%	31 nM	850 nM	O=C(c1ccccc1)N(Cc1cnccc1-c1ccccc1F)S(=O)(=O)c1cc(C(F)(F)F)cc(C(F)(F)F)c1	
